According to ChEMBL document CHEMBL3739298, “(9βH)-Pimaranes and Derivatives from the Tuber of Icacina trichantha” (J Nat Prod, 2015):

Key:
Assay type in all cases: functional, cell-based; call rule not given here
MDA-MB-435 = experiment: Cytotoxicity against human MDA-MB-435 cells after 72 hrs by cell proliferation assay
How it was run: (§1)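 Cells from ATCC grown at 37 °C, 5% CO2 in RPMI 1640 with 10% FBS, penicillin 100 units/mL, streptomycin 100 μg/mL. Log-phase cells trypsinized, washed twice, seeded at 5000/well, left overnight. DMSO-dissolved samples tested at 20, 4, 0.8, 0.16, 0.032 μM (final DMSO 0.5%) for 72 h at 37 °C. Viable cells read by MTS-type absorbance assay; IC50 relative to DMSO control.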

MDA-MB-231 = experiment: Cytotoxicity against human MDA-MB-231 cells after 72 hrs by cell proliferation assay; how it was run: as §1
[1] = Cytotoxicity against human OVCAR3 cells after 72 hrs by cell proliferation assay; settings: ovcar-3; how it was run: as §1

| Structure (SMILES) | IC50 (MDA-MB-435; mda-mb-435) | IC50 (MDA-MB-231) | IC50 [1] | IC50 (MDA-MB-435; Homo sapiens, MDA-MB-435, 72 h, read-out: IC50) |
| --- | --- | --- | --- | --- |
| C[C@]12C(=O)OC[C@@]3(CC[C@@H]1O)[C@@H]1CC(=O)c4ccoc4[C@@H]1C[C@@H](O)[C@H]32 | Not Active | Not Active | Not Active | – |
| C[C@@]12C(=O)CC[C@]3(C)[C@@H]4CC[C@@]5(C)[C@@H](O)CO[C@H]5C4=C[C@@H](OC1=O)[C@@H]23 | Not Active | Not Active | Not Active | – |
| COc1cc2c(c3occc13)[C@@H](O)[C@H]1OC(=O)[C@]3(C)[C@H]1[C@]21CCC3(O)OC1 | Not Active | Not Active | Not Active | – |
| CO[C@@]12OC[C@@H](O)[C@]1(C)CC[C@@H]1C2=C[C@H]2OC(=O)[C@]3(C)[C@H]2[C@]12CCC3(O)OC2 | – | Not Active | Not Active | 7.04 µM |
| C[C@]12C(=O)O[C@@H]3Cc4c(cc(O)c5ccoc45)[C@@]4(CCC1(O)OC4)[C@@H]32 | Not Active | Not Active | Not Active | – |
